Screening data as filed in PubChem BioAssay.
A selection: hits, their analogues and other compounds. The true share with any hit is near 9.6%.
Lmaj promast: Leishmania major promastigote growth inhibition, primary screen; Leishmania major promastigotes, resazurin fluorescence viability; 200,000 compounds, 9% hits; inhibition, % at 10 µM; in the data active means inhibition above about 50%;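 further: promastigotes grown with compound for 44 hours at 28 °C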
PMI act hi M6P: human PMI activators, high substrate, primary screen, biochemical, fluorescence intensity, near-saturating mannose 6-phosphate; coupled PMI enzyme assay, resazurin fluorescence, 20 min; stronger effect = higher value; 1 = untreated enzyme, 0 = substrate-free blank; activation factor at 20 µM; 190,000 compounds, 0.34% hits;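 active means activation factor of 2 or more at 20 µM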
Target sequence (P34949 whole entry, looked up): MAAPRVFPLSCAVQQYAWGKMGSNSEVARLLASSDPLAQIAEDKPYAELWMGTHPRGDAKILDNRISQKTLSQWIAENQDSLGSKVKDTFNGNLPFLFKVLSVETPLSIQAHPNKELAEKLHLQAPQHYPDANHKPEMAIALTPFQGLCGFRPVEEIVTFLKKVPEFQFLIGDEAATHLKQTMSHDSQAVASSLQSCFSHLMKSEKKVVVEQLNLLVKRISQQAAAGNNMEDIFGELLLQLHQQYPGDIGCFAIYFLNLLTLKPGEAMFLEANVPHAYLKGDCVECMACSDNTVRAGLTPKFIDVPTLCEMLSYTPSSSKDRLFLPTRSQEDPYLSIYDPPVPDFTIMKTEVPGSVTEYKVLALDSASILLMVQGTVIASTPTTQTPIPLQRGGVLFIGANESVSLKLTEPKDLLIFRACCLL
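test system = human PMI in coupled enzyme assay | medium = HEPES-buffered pH 7.4 with magnesium and detergent | also added = 1.0 mM mannose-6-phosphate substrate with 0.22 mM NADP+ | compound = 20 µM single dose | times = 20 min incubation at room temperature | measured by = resorufin fluorescence (Ex 544/Em 590 nm) from resazurin via diaphorase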
bCat KO growth: primary screen for growth suppressors in beta-catenin knockout HCT116 cells (colon tumor, human) | HCT116 beta-catenin knockout viability, CellTiter-Glo, 60 h; stronger effect = lower value | viability, % at 10 µM | 140,000 compounds, 1.5% hits;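 active means viability at or under a set limit, the compound median less 4 SD, cut at about 6% in these data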;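 further: 0% = Hyamine 1622 control at 20 µM and 100% = untreated cell control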
PMI activator: activators of human PMI, primary screen, biochemical, fluorescence intensity, near-Km mannose 6-phosphate. Mannose-6-phosphate isomerase (Homo sapiens), P34949. purified human PMI, coupled resazurin fluorescence, 20 min; stronger effect = higher value; 1 = vehicle control, 0 substrate-free wells. activation factor at 20 µM. 190,000 compounds, 0.005% hits. AID 1214, 2008;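 active means activation factor of 2 or more at 20 µM, relative to plate controls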
HCT116 PTEN-null: growth suppression of PTEN-null HCT116, primary screen, cell-based, CellTiter-Glo; HCT116 PTEN-null viability, 60 h; stronger effect = lower value; viability, % at 10 µM; 140,000 compounds, 1.2% hits;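 active means viability at or below a set limit, 4 SD under the median of all tested compounds, cut at about 3.7% in these data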;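 further: PTEN knockout HCT116 line with beta catenin targeted HCT116 as companion control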
Active calls of the source: *; · = no result shown.

SMILES	Lmaj promast	PMI act hi M6P	bCat KO growth	PMI activator	HCT116 PTEN-null
COc1ccc(C2C(C#N)=C(N)N(c3ccccc3)C3=C2C(=O)CCC3)cc1Cn1cc([N+](=O)[O-])cn1 (stereo unspecified)	99*	0.7	53	0.9	38
N#CC(C#N)=C1C=CC=CN1/C(=C\c1ccco1)C(=O)c1ccc(Cl)cc1	11	0.8	2.4*	0.8	2.2*
C=CCOc1ccccc1CNCc1cccnc1	87*	1	89	0.9	93
COc1ccc(C(=O)C(CCCCC(CN(C)C)C(=O)c2ccc(OC)cc2)CN(C)C)cc1 (stereo unspecified)	100*	1	18	0.9	18
Cc1nn(Cc2ccc(Cl)c(Cl)c2)c(C)c1NC(=O)c1cn(-c2ccccc2)nc1-c1ccccc1	77*	0.8	80	0.8	86
COc1ccc(-n2c(C)cc(C(=O)CN3CCCCC3)c2C)cc1	1	0.8	·	0.9	·
O=C(CSc1nnc(-c2ccc(O)cc2)n1Cc1ccco1)c1ccccc1	54*	1.2	90	1	104
CC(C)(C)NC(=O)C(c1ccc(O)cc1)N(C(=O)Cn1nnc(-c2ccc(F)cc2)n1)c1ccccc1F (stereo unspecified)	27	0.9	·	0.9	·
CCOC(=O)N1CCC(Nc2c(NCCN3CCN(c4ccccc4F)CC3)c(=O)c2=O)CC1	-6	1	88	1	88
Cc1cc(C)c(OCCN(C)C)c(Cl)c1	1	1	·	1	·
CCN1/C(=C2\OC(=S)N(C)C2=O)Sc2ccccc21	-3	0.9	98	0.9	84
CCOC(=O)C1CCCN(S(=O)(=O)c2ccc(S(=O)(=O)N(CC)CC)cc2)C1 (stereo unspecified)	2	1.1	·	1	·
OCCCNCc1ccc(-c2ccccc2)cc1	92*	1	·	0.9	·
O=C1c2cccc3c([N+](=O)[O-])ccc(c23)C(=O)N1c1nccs1	64*	1.8	1.5*	1.5	1.5*
NC(=O)C1=C[C@@H](c2ccccc2)C[C@@H](OCc2ccc(CO)cc2)O1	6	0.3	·	0.8	·
CCOc1ccc(-c2noc(-c3ccncc3)n2)cc1OCC	93*	0.9	111	0.8	97
CCOc1ccc(OCCCCN2CCCC2)cc1	99*	1	74	0.9	84
Cc1cccc(C(C)(C)C)c1OCCCCN1CCCC1	100*	1.1	79	1	64
Cc1ccc(OCCOC(=O)Nc2ccccc2)cc1	-2	1.1	92	1.1	104
CCOc1ccc(NC(=S)NN(C)C(=S)Nc2ccc(OCC)cc2)cc1	-9	0.9	94	0.8	101
CC(C)CCN(C(=O)Nc1ccc(Cl)cc1)C1CCN(C(C)C)CC1	24	1.1	·	1.1	·
CCc1ccc(NC(=S)NC2CC3CCCC(C2)N3Cc2cccs2)cc1 (stereo unspecified)	91*	1	37	0.9	41
Cc1ccc(C)c(C(=O)COc2ccc(C)nc2[N+](=O)[O-])c1	16	0.8	96	0.8	95
OCC1(Cc2cccc(C(F)(F)F)c2)CCN(Cc2cc(F)cc(F)c2)CC1	86*	0.9	·	0.9	·
CC(C)NCCOCCOc1ccc(Cl)cc1Br	95*	1.1	63	1.1	71
SMILES	Lmaj promast	PMI act hi M6P	bCat KO growth	PMI activator	HCT116 PTEN-null
Cn1ccnc1Sc1ccc(/C=N/NC(=O)c2ccccc2O)cc1[N+](=O)[O-]	-6	0.9	85	0.9	74
Cc1c(N=C2SC(CC(=O)Nc3ccccc3)C(=O)N2CCN2CCOCC2)c(=O)n(-c2ccccc2)n1C (stereo unspecified)	-4	1	·	1	·
COc1ccc(O)c(/C=N/NC(=S)Nc2cccnc2)c1	94*	1.2	·	1.1	·
OCC1(Cc2ccccc2C(F)(F)F)CCN(Cc2ccccc2)CC1	81*	1	·	0.9	·
COc1cccc(Cn2c(NCc3cccnc3)nc3c2c(=O)n(C)c(=O)n3C)c1	4	1.1	17	1	13
CCOC(=O)c1ccc(N2CCN(c3ccc(F)cc3)CC2)c(NC(=O)Nc2cccc(OC)c2)c1	96*	0.9	80	0.9	72
O=C(O)CC(c1cccc2ccccc12)n1cccc1 (stereo unspecified)	-4	0.9	104	0.9	92
Cc1ccc(S(=O)(=O)N(CC(O)CN2C(=O)NC(C)(C)C2=O)c2ccccc2)cc1 (stereo unspecified)	-3	1	95	1	106
Cc1nc2cc(N3CCCCC3)c(NC(=O)c3ccncc3)cc2c(=O)n1Cc1ccccc1	2	1	4.4*	1	4
Cc1ccc(NC(=S)NNC(=O)c2nnn(-c3ccccc3)c2C)cc1	-4	1.1	98	0.9	96
COCCNC(=O)C1CC(c2cccc([N+](=O)[O-])c2)=NO1 (stereo unspecified)	-2	1	97	1.2	86
CCOC(=O)C(=O)Nc1ccccc1C(=O)OC	-7	1	·	0.9	·
O=C(CSc1nc(SCC(=O)NCc2ccccc2)n(-c2ccccc2)n1)NCc1ccccc1	94*	0.9	95	0.9	91
CCOc1ccc(/C=N/OCC(=O)NCc2ccco2)cc1	-3	1	·	1	·
O=C(Cn1nc(-c2cccc([N+](=O)[O-])c2)c2ccccc2c1=O)NCC1CCCO1 (stereo unspecified)	2	1	·	1	·
Cc1c(N=C2NC(=O)/C(=C/c3ccc(O)cc3)S2)c(=O)n(-c2ccccc2)n1C	-4	1	80	1.1	83
Cc1cc(N2CCC(N(C)C3CCCC3)CC2)nc2cc(O)ccc12	6	0.8	76	0.8	78
O=C(NCc1cccnc1)c1ccc(-c2ccc(Cl)cc2)o1	-4	0.9	·	0.9	·
Cc1ccc(SCC(=O)Nc2cccc(NC(=O)c3ccco3)c2)cc1	77*	1	86	1	81
Cc1ccc(-n2c(C)nnc2SCC(=O)N2CCc3ccccc3C2)cc1	-6	1.1	85	1	83
CCCn1c(=N)n(CCOCCOCCn2c(=N)n(CCC)c3ccccc32)c2ccccc21	88*	·	·	·	·
Cc1ccc(SCc2cc(=O)[nH]c(Nc3nc(C)c4ccccc4n3)n2)cc1	0	0.9	80	1	72
O=C1CC(C2CCCO2)C(=O)N1c1ccc(Cl)c(Cl)c1 (stereo unspecified)	-6	1.1	·	1.1	·
O=c1cc(-c2ccccc2)n(S(=O)(=O)c2ccc3ccccc3c2)o1	-5	·	·	·	·
Cc1ccc(Oc2ccc(Cl)cc2NC(=O)c2ccc(F)cc2F)cc1	58*	1	87	1	86
